The subject of series [1] is Escherichia coli. The series is described as follows: Antibacterial activity against Escherichia coli BL21 AI after 20 hrs by broth microdilution assay. The class given is functional. The method in brief:
(§1)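 Nutrient-broth overnight cultures diluted in 1% TSB; E. coli BL21AI 7.5 × 10^5 cells/well, M. luteus ATCC 10240 2 × 10^6 cells/well. Peptides serially 2-fold diluted in 1% TSB from 128 to typically 0.5 μg/mL. Incubation at 37 °C; A595 read after 20 ± 2 h. MIC is the lowest concentration with absorbance not above medium only. Triplicate.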
(In general: In broth dilution the organism is exposed to a series of concentrations in liquid medium.)

Series [2] concerns Micrococcus luteus. In words: Antibacterial activity against Micrococcus luteus ATCC 10240 after 20 hrs by broth microdilution assay. The class given is functional. Conditions: ATCC 10240, 20 h. The method in brief: as §1
Series [3] has as its system SH-SY5Y. The series is described as follows: Cytotoxicity against human SH-SY5Y cells at 600 ug/ml after 24 hrs by MTT assay. The class given is cell-based. The method in brief: (§2)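 HeLa (1.5 × 10^4/well, seeded overnight) or SH-SY5Y (2 × 10^4/well, differentiated 5 days with 10 μM trans-retinoic acid) in DMEM/Ham's F-12 with 5% or 15% FBS. Peptide added at 600 μg/mL for 24 h at 37 °C, 5% CO2. MTT 0.5 mg/mL for 4 h, then SDS/HCl for 16 h; A590 read against 650 nm. Normalized to PBS (100%); DMSO 12% as positive control.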
A general note: Tetrazolium dyes change colour on reduction, which living cells bring about.

Series [4] relates to HeLa. In words: Cytotoxicity against human HeLa cells at 600 ug/ml after 24 hrs by MTT assay. In kind it is cell-based. The method in brief:
as §2

Experimental findings from ChEMBL document CHEMBL1155452, “Oncocin (VDKPPYLPRPRPPRRIYNR-NH2): a novel antibacterial peptide optimized against gram-negative human pathogens” (J Med Chem, 2010) are described below.

In the case of H-VDKPPYLPRPHPPRRIYNNR-OH, the MIC in series [1] was determined as 64 µg/mL; in series [2], 32 µg/mL.

In the case of H-GKPRPYSPRPTSHPRPIRV-OH [DROSOCIN], the Activity entry in series [3] and in series [4] was “Non-toxic” in each case.

In the case of H-VDKPPYLPRPPPPRRIYNNR-OH, the MIC in series [1] amounted to 128 µg/mL; in series [2] it was 64 µg/mL.

Regarding H-VDKPPYLPRPKPPRRIYNNR-OH, the MIC in series [1] and in series [2] was 16 µg/mL throughout.

Take H-VDKPPYLPRPRPPRRIYNNR-OH: the MIC was 8 µg/mL in series [1] and 16 µg/mL in series [2].

As to H-VDKPPYLPRPTPPRRIYNNR-OH, the MIC is 128 µg/mL in series [1] and 64 µg/mL in series [2].

One may read the MIC as the lowest concentration found to suppress growth.
